DENV2 CPE – inhibitors of DENV2 cytopathic effect | DENV2-infected cells, cytopathic effect rescue, plate reader | CPE inhibition, % at 9.99 µM | actives 1.7% (n = 350,000) | AID 651640; in the data active = CPE inhibition above about 20%, passing the limit was not always enough; inconclusive = no clear call, values can overlap the other calls; tested in BHK-21 cells
SIRT5 block – sirtuin-5 (human) deacylase inhibition | Purified SirT5, succinyl-peptide AMC, trypsin-coupled fluorescence | inhibition, % at 15 µM | actives 1.1% (n = 330,000) | AID 652115; in the data active = inhibition above about 15%; inconclusive = no clear call, values can overlap the other calls
E-selectin induc – induces E-selectin expression in human endothelial cells | P16581 | HUVEC E-selectin immunofluorescence imaging; normalized: neutral wells 0, TNF-alpha wells 100 | activation, % at 7.58 µM | actives 0.37% (n = 260,000) | AID 686992;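 active = mean E-selectin-positive cell signal at least 10% of the positive control, reached in at least 60% of replicates, without over 20% cell loss; inconclusive = no rule given, readout overlaps actives, possibly toxicity-flagged; inactive = the rest, including those meeting only one limit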
Target sequence (P16581 whole entry, looked up): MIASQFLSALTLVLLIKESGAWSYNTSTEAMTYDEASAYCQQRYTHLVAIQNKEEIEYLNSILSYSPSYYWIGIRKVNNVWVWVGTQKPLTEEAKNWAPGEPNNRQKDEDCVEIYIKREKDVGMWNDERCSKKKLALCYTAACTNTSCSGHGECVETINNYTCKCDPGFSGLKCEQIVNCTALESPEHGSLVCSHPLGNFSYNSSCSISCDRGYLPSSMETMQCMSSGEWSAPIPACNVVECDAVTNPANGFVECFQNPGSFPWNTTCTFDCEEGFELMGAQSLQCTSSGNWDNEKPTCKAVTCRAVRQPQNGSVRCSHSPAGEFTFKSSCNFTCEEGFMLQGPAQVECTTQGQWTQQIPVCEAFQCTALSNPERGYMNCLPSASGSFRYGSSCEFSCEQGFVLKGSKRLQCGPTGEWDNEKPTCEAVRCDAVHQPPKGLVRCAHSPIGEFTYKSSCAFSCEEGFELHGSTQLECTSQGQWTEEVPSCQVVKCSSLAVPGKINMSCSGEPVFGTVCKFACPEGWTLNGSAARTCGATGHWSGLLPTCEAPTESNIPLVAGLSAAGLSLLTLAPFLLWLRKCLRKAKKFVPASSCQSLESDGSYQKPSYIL
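System: HUVEC, human umbilical vein endothelial cells; quantity: 3,000 cells/well; buffer or medium: EGM-2 medium, gelatin-coated wells; dosing: single-point compound dose; detection: immunofluorescence imaging; evaluation: % PE-positive cells; benchmarks: TNF-alpha, DMSO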
Large screens that a line does not name were inactive. Compounds with a hit are over-represented: about 2.8% of the library has one in this group of screens.

C[C@H]1CN([C@@H](C)CO)C(=O)c2cc(NS(=O)(=O)c3cccs3)ccc2O[C@H]1CN(C)CC1CCCCC1	none
O=C(C[C@@H]1CC[C@H]2[C@@H](COC[C@@H](O)CN2C(=O)c2cc(Cl)cc(Cl)c2)O1)N1CCc2ccccc2C1	none
COc1ccc(C2=CC(=O)C[C@H](CN3C(=O)c4ccccc4C3=O)N(C(=O)OC(C)(C)C)O2)cc1	none (no result: E-selectin induc)
O=C(O)c1ccccc1	DENV2 CPE 110.1 (no result: E-selectin induc)
C[C@@H]1CN([C@@H](C)CO)C(=O)c2cc(NS(=O)(=O)c3cccs3)ccc2O[C@@H]1CN(C)S(=O)(=O)c1cn(C)cn1	none
O=C(Cc1ccncc1)NCC[C@@H]1CC[C@@H](NC(=O)Nc2cccc(F)c2)[C@@H](CO)O1	DENV2 CPE 22.7
COc1ccc(S(=O)(=O)NC(N)=NCCc2ccccc2OC)cc1	none (no result: E-selectin induc)
COc1ccccc1-c1ccc([C@@H]2[C@@H](CO)N(C(=O)C3CC3)C23CN(C(C)=O)C3)cc1	DENV2 CPE 79
C[C@H]1CN([C@@H](C)CO)C(=O)c2cccc(NC(=O)Nc3ccc4c(c3)OCO4)c2O[C@H]1CN(C)C(=O)Nc1cccc2ccccc12	none
C[C@@H]1CN([C@H](C)CO)C(=O)c2cc(NC(=O)Cc3ccccc3)ccc2O[C@@H](C)CCCCO[C@H]1CN(C)Cc1ccc2c(c1)OCO2	DENV2 CPE inconclusive (no result: SIRT5 block)
Cc1noc(C)c1S(=O)(=O)Nc1ccc2c(c1)CC(=O)N([C@H](C)CO)C[C@H](C)[C@@H](CN(C)Cc1ccc(-c3ccccc3)cc1)O2	E-selectin induc 58.0
CCOC(=O)C1=C(C)N(CCCCCC(=O)O)C(=O)NC1c1cccc([N+](=O)[O-])c1 (stereo unspecified)	none (no result: SIRT5 block)
COc1ccccc1CN1[C@H](CO)[C@H]2c3ccccc3N(C(=O)c3ccncc3)C[C@H]21	DENV2 CPE 95
Cc1ccc(S(=O)(=O)NC(=O)c2ccc(Br)o2)cc1	SIRT5 block 35
O=C(Nc1ccccc1)N1C[C@H]2[C@@H](c3ccccc31)[C@H](CO)N2C(=O)c1ccccn1	none
CC(C)NC(=O)N(C)C[C@@H]1Oc2ncc(C#CC3CC3)cc2C(=O)N([C@H](C)CO)C[C@@H]1C	none
COCC(=O)Nc1ccc2c(c1)C(=O)N(C)C[C@@H](OC)[C@H](C)CN(C(=O)c1ccccc1F)[C@@H](C)CO2	none
C[C@H](CO)N1C[C@H](C)[C@@H](CN(C)Cc2ccc(Cl)c(Cl)c2)Oc2ccc(NC(=O)Cc3ccccc3)cc2C1=O	none
CC1(C)Oc2ccc3ccc(=O)oc3c2CC1O (stereo unspecified)	none (no result: E-selectin induc)
COC(=O)c1c(CC[C@@H](CO)NC(=O)N[C@H](Cn2cc(Cc3ccccc3)nn2)C(C)C)oc(C(C)=O)c1C(=O)OC	none (no result: E-selectin induc)
C[C@@H]1CN([C@@H](C)CO)C(=O)c2cc(NC(=O)Cc3cn(C)c4ccccc34)ccc2O[C@H]1CN(C)Cc1ccncc1	none
O=S(=O)(c1ccc(F)cc1)N1CCCCN2[C@H](C1)[C@@H](c1ccc(C#CC3CCCC3)cc1)[C@@H]2CO	none (no result: E-selectin induc)
CCOc1cc(OCC)cc(C(=O)N2CCC[C@@H]2C(=O)N2CCC[C@@H]2C(=O)NCc2ccccc2Cl)c1	DENV2 CPE 80.5
COC(=O)c1ccccc1NC(=O)c1cc2ccccc2o1	none (no result: E-selectin induc)
Cc1ccn2c(NC3CCCCC3)c(-c3ccc(SC4CCCCC4)cc3)nc2c1	DENV2 CPE 37 (no result: SIRT5 block)
O=C1CCN(Cc2ccc(Br)cc2)CCN1CCO	DENV2 CPE 29.2 (no result: SIRT5 block)
Cc1ccc(S(=O)(=O)N(C)C[C@@H]2OCCCC[C@@H](C)Oc3ccc(NC(=O)CCCN(C)C)cc3C(=O)N([C@H](C)CO)C[C@H]2C)cc1	none (no result: E-selectin induc)
CN1C(=O)c2cc(NC(=O)c3ccc4c(c3)OCO4)ccc2OC[C@H]2O[C@@H](CC(=O)O)CC[C@@H]21	DENV2 CPE 40
COc1cccc(CNC(=O)C[C@@H]2CC[C@@H]3[C@@H](COc4ccc(NC(C)=O)cc4C(=O)N3C)O2)c1	none (no result: SIRT5 block)
CCS(=O)(=O)NCC[C@@H]1CC[C@@H](NC(=O)C2CC2)[C@@H](CO)O1	DENV2 CPE 46
COc1cc(NC(=O)COC(=O)CC(C)(C)C)c(C)cc1[N+](=O)[O-]	none
C[C@@H]1CN([C@H](C)CO)C(=O)Cc2cc(NS(=O)(=O)c3ccc(Cl)cc3)ccc2O[C@H]1CN(C)S(=O)(=O)c1ccc(F)cc1	none
C[C@@H]1CN([C@H](C)CO)C(=O)CCCn2nncc2CO[C@@H]1CN(C)C(=O)Nc1ccccc1C(F)(F)F	none
COc1ccc2c3c([nH]c2c1)[C@H](CO)N(C)CC31CN(S(=O)(=O)c2ccc(C)cc2)C1	none (no result: SIRT5 block)
CO[C@@H]1CN(C)C(=O)c2ccc(NS(=O)(=O)c3ccccc3F)cc2OC[C@H](C)NC[C@@H]1C	DENV2 CPE inconclusive
C[C@@H]1CN([C@H](C)CO)S(=O)(=O)c2ccc(C#CC3CC3)cc2O[C@@H]1CN(C)C(=O)c1cnccn1	none
CN1CCN(C(=O)C[C@@H]2CC[C@H]3[C@@H](COC[C@@H](O)CN3S(=O)(=O)c3cccc(F)c3)O2)CC1	none
CO[C@@H]1CN(C)C(=O)c2ccc(NC(=O)CC(F)(F)F)cc2OC[C@H](C)N(C(C)=O)C[C@@H]1C	DENV2 CPE 108 (no result: SIRT5 block)
O=C(C[C@H]1C=C[C@H](NC(=O)c2ccncc2)[C@@H](CO)O1)Nc1ccccc1	none
Cc1noc(C)c1S(=O)(=O)N(C)C[C@@H]1OCCCC[C@H](C)Oc2ccc(NS(=O)(=O)c3cccs3)cc2C(=O)N([C@H](C)CO)C[C@H]1C	none (no result: E-selectin induc)
O=C(C(=O)c1ccc(O)cc1)c1ccccc1	none
C[C@@H]1CN([C@H](C)CO)S(=O)(=O)c2ccc(C#Cc3ccncc3)cc2O[C@@H]1CN(C)C(=O)C1CC1	DENV2 CPE 30.0
COc1ccccc1CNC(=O)COc1cccnc1[N+](=O)[O-]	none (no result: E-selectin induc)
C[C@H]1CN([C@@H](C)CO)C(=O)c2cc(-c3ccc(F)cc3)cnc2O[C@H]1CN(C)CC1CCCCC1	none
Cc1ccc(S(=O)(=O)NC(=O)c2ccc(Br)o2)c(C)c1	none (no result: SIRT5 block)
CO[C@H]1CN(C)C(=O)c2ccc(NC(=O)Nc3c(C)noc3C)cc2OC[C@H](C)N(C)C[C@H]1C	none
C[C@@H]1CN([C@H](C)CO)C(=O)c2cc(Br)cnc2O[C@H]1CN(C)Cc1ccncc1	none
C[C@@H](NC(=O)C[C@H]1CC[C@H]2[C@@H](COC[C@H](O)CN2C(=O)Nc2cc(Cl)cc(Cl)c2)O1)c1ccccc1	none
CC(C)CC#Cc1cnc2c(c1)C(=O)N([C@@H](C)CO)C[C@@H](C)[C@@H](CN(C)C(=O)c1ccc(F)cc1)O2	none
COc1ccc(NC(=O)N(C)C[C@H]2OCCCC[C@@H](C)Oc3ccc(NC(=O)c4ccncc4)cc3C(=O)N([C@H](C)CO)C[C@H]2C)cc1	none (no result: SIRT5 block)
O=C(/C=C/c1ccccc1)NCCc1ccc2c(c1)OCCO2	DENV2 CPE 59.2 (no result: E-selectin induc)
C[C@@H]1CN([C@@H](C)CO)C(=O)c2cc(NC(=O)C3CCCCC3)ccc2O[C@@H](C)CCCCO[C@@H]1CN(C)S(=O)(=O)c1ccc(Cl)cc1	SIRT5 block 18
O=C1NN(c2ccc(Cl)cc2)C(=O)/C1=C\c1ccc(-c2cccc(C(=O)O)c2)o1	SIRT5 block 27.7 (no result: E-selectin induc)

Source: PubChem BioAssay (Broad Institute)
